Measured values as given in ChEMBL document CHEMBL3853270, “Influence of Birch Bark Triterpenes on Keratinocytes and Fibroblasts from Diabetic and Nondiabetic Donors” (2016).
The source made the active and inactive calls. No cut-off for these calls is given here.

Tests used:
Format in all cases: functional
Keratinocyte [1] = test: Effect on cellular connection related gene expression in diabetic adult human primary keratinocytes assessed as GJB2 mRNA levels at 9.81 uM after 6 hrs by qPCR analysis
Keratinocyte [2] = test: Effect on MMP1 mRNA expression levels in non-diabetic young human primary keratinocytes at 1.96 uM after 6 hrs by qPCR analysis
In short: (§1)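 Primary keratinocytes from nondiabetic young and adult and diabetic adult donors; 400 000 cells per sample, 6 h exposure at 1.96 or 9.81 μM. RNA extracted and read on a high-throughput qPCR chip. Results are fold change versus 0.1% DMSO solvent control from 5−7 independent experiments over two donors per group, SD, one-way ANOVA with Bonferroni post-test.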

[3] = Effect on wound healing activity in non-diabetic adult human primary keratinocytes assessed as upregulation of TNFalpha protein levels at 1.96 uM after 24 hrs by bead-based suspension array analysis; settings: Keratinocyte
Fibroblast [4] = test: Effect on chemokines related gene expression in non-diabetic adult human primary fibroblasts assessed as IL8 mRNA levels at 1.96 uM after 6 hrs by qPCR analysis
Fibroblast [5] = test: Effect on MMP1 mRNA expression levels in non-diabetic adult human primary fibroblasts at 1.96 uM after 6 hrs by qPCR analysis
In short: (§2)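 Primary dermal fibroblasts from one nondiabetic young, one nondiabetic adult and one diabetic adult donor; 320 000 cells per sample, 6 h at 1.96 or 9.81 μM. RNA measured on a high-throughput qPCR chip. Fold change versus 0.1% DMSO control, four independent experiments, SD, one-way ANOVA with Bonferroni post-test.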

Fibroblast [6] = test: Effect on pro-inflammatory related gene expression in diabetic adult human primary fibroblasts assessed as IL1B mRNA levels at 9.81 uM after 6 hrs by qPCR analysis
In short: (§3)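 Primary human dermal fibroblasts (young or adult nondiabetic, adult diabetic donor) were treated for 6 h against a 0.1% DMSO solvent control. RNA from 320 000 cells per sample was measured by Fluidigm Biomark high-throughput qPCR. Values are fold change relative to solvent control, from four independent experiments, with SD. One-way ANOVA with Bonferroni post-test was applied.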

Fibroblast [7] = test: Effect on chemokines related gene expression in diabetic adult human primary fibroblasts assessed as CCL2 mRNA levels at 1.96 uM after 6 hrs by qPCR analysis
Keratinocyte [8] = test: Effect on antiinflammatory related gene expression in non-diabetic adult human primary keratinocytes assessed as NFKBIA mRNA levels at 9.81 uM after 6 hrs by qPCR analysis; in short: as §1
Keratinocyte [9] = test: Effect on chemokines related gene expression in diabetic adult human primary keratinocytes assessed as CXCL10 mRNA levels at 9.81 uM after 6 hrs by qPCR analysis
Fibroblast [10] = test: Effect on antiinflammatory related gene expression in diabetic adult human primary fibroblasts assessed as SOCS3 mRNA levels at 9.81 uM after 6 hrs by qPCR analysis; in short: as §2
Keratinocyte [11] = test: Effect on cellular connection related gene expression in non-diabetic adult human primary keratinocytes assessed as GJB2 mRNA levels at 1.96 uM after 6 hrs by qPCR analysis
Fibroblast [12] = test: Effect on adhesion molecules related gene expression in non-diabetic adult human primary fibroblasts assessed as ICAM1 mRNA levels at 1.96 uM after 6 hrs by qPCR analysis
In short: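 Dermal fibroblasts from nondiabetic adult and diabetic adult donors, exposed for 6 h at 1.96 or 9.81 μM. ICAM-1 and VCAM-1 mRNA measured by standard qRT-PCR, n = 3. Fold change versus 0.1% DMSO control, SD, one-way ANOVA with Bonferroni post-test.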

Fibroblast [13] = test: Effect on growth factor related gene expression in non-diabetic young human primary fibroblasts assessed as GDF15 mRNA levels at 9.81 uM after 6 hrs by qPCR analysis; in short: as §3
Fibroblast [14] = test: Effect on chemokines related gene expression in non-diabetic adult human primary fibroblasts assessed as IL8 mRNA levels at 9.81 uM after 6 hrs by qPCR analysis
Keratinocyte [15] = test: Effect on MMP1 mRNA expression levels in diabetic adult human primary keratinocytes at 1.96 uM after 6 hrs by qPCR analysis; in short: as §1
Keratinocyte [16] = test: Effect on pro-inflammatory related gene expression in diabetic adult human primary keratinocytes assessed as IL1R1 mRNA levels at 9.81 uM after 6 hrs by qPCR analysis
Keratinocyte [17] = test: Effect on pro-inflammatory related gene expression in non-diabetic adult human primary keratinocytes assessed as IL1R1 mRNA levels at 9.81 uM after 6 hrs by qPCR analysis
[18] = Upregulation of wound healing activity related GM-CSF protein levels in non-diabetic adult human primary keratinocytes at 1.96 uM after 24 hrs by bead-based suspension array analysis; settings: Keratinocyte
Keratinocyte [19] = test: Effect on cellular connection related gene expression in non-diabetic young human primary keratinocytes assessed as CLDN4 mRNA levels at 9.81 uM after 6 hrs by qPCR analysis
Fibroblast [20] = test: Effect on antioxidant related gene expression in non-diabetic young human primary fibroblasts assessed as NFE2L2 mRNA levels at 1.96 uM after 6 hrs by qPCR analysis
[21] = Effect on wound healing activity in non-diabetic adult human primary keratinocytes assessed as upregulation of IL1RA protein levels at 1.96 uM after 24 hrs by bead-based suspension array analysis; settings: Keratinocyte
Keratinocyte [22] = test: Effect on growth factor related gene expression in diabetic adult human primary keratinocytes assessed as GDF15 mRNA levels at 9.81 uM after 6 hrs by qPCR analysis
In short: (§4)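 Primary human keratinocytes (nondiabetic young or adult, diabetic adult donors) were exposed to compound for 6 h, with 0.1% DMSO as solvent control. Total RNA came from 400 000 cells per sample and was assayed on a Fluidigm Biomark high-throughput qPCR chip. Results are fold change vs solvent control, from 2−4 independent experiments on two donors per group, with SD. Groups were compared by one-way ANOVA with Bonferroni post-test.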

Fibroblast [23] = test: Effect on pro-inflammatory related gene expression in non-diabetic adult human primary fibroblasts assessed as IL1B mRNA levels at 9.81 uM after 6 hrs by qPCR analysis
Keratinocyte [24] = test: Effect on growth factor related gene expression in non-diabetic adult human primary keratinocytes assessed as VEGFA mRNA levels at 9.81 uM after 6 hrs by qPCR analysis; in short: as §4
Keratinocyte [25] = test: Effect on pro-inflammatory related gene expression in diabetic adult human primary keratinocytes assessed as TNF mRNA levels at 1.96 uM after 6 hrs by qPCR analysis
Keratinocyte [26] = test: Effect on cellular connection related gene expression in non-diabetic young human primary keratinocytes assessed as GJB2 mRNA levels at 9.81 uM after 6 hrs by qPCR analysis
[27] = Effect on wound healing activity in diabetic adult human primary keratinocytes assessed as upregulation of IL8 protein levels at 1.96 uM after 24 hrs by bead-based suspension array analysis; settings: Keratinocyte
[28] = Effect on wound healing activity in diabetic adult human primary fibroblasts assessed as upregulation of MIF protein levels at 1.96 uM after 24 hrs by bead-based suspension array analysis; settings: Fibroblast
[29] = Effect on wound healing activity in non-diabetic adult human primary fibroblasts assessed as upregulation of soluble VCAM1 protein levels at 1.96 uM after 24 hrs by bead-based suspension array analysis; settings: Fibroblast

## C=C(C)[C@@H]1CC[C@]2(CO)CC[C@]3(C)[C@H](CC[C@@H]4[C@@]5(C)CC[C@H](O)C(C)(C)[C@@H]5CC[C@]43C)[C@@H]12 [BETULIN]
Keratinocyte [1]
  fold change (FC): 0.9
Keratinocyte [2]
  fold change (FC): 1
[3]
  Activity: Active
Fibroblast [4]
  fold change (FC): 702
Fibroblast [5]
  fold change (FC): 2.1
Fibroblast [6]
  fold change (FC): 2.9
Fibroblast [7]
  fold change (FC): 3.7
Keratinocyte [8]
  fold change (FC): 1.9
Keratinocyte [9]
  fold change (FC): 12.1
Fibroblast [10]
  fold change (FC): 1.4
Keratinocyte [11]
  fold change (FC): 0.7
Fibroblast [12]
  fold change (FC): 144
Fibroblast [13]
  fold change (FC): 5.1
Fibroblast [14]
  fold change (FC): 991
Keratinocyte [15]
  fold change (FC): 1.2
Keratinocyte [16]
  fold change (FC): 0.9
Keratinocyte [17]
  fold change (FC): 0.9
[18]
  Activity: Active
Keratinocyte [19]
  fold change (FC): 1.9
Fibroblast [20]
  fold change (FC): 1.2
[21]
  Activity: Active
Keratinocyte [22]
  fold change (FC): 2.5
Fibroblast [23]
  fold change (FC): 214
Keratinocyte [24]
  fold change (FC): 1.7
Keratinocyte [25]
  fold change (FC): 5.3
Keratinocyte [26]
  fold change (FC): 0.8
[27]
  Activity: Active
[28]
  Activity: Active
[29]
  Activity: Active
